ChEMBL document CHEMBL1125819, “Novel benzamides as selective and potent gastrokinetic agents. 2. Synthesis and structure-activity relationships of 4-amino-5-chloro-2-ethoxy-N-[[4-(4-fluorobenzyl)-2- morpholinyl]methyl] benzamide citrate (AS-4370) and related compounds” (J Med Chem, 1991)

Columns and labels:
[1] = tested on: Mus musculus; experiment: Toxicity tested in mouse and expressed as number of dead mouse / number of mouse used after a dose of 1.0 g/kg perorally; +++ potent toxicity; type: organism-based; settings: in vivo, po, 1000 mg/kg
Procedure, shortened: (§1)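 Male ddY mice (18–25 g), groups of 10, given test compound dissolved or suspended in 0.5% tragacanth solution at a single oral dose of 1.0 g/kg. Mortality observed over 7 days after dosing and scored as dead/used per group; + corresponds to 0–2/10 dead.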

[2] = tested on: Rattus norvegicus; experiment: Gastric emptying of phenol red semisolid meal in rats at dose of 2.0 mg/kg, administered perorally.; type: functional; settings: route oral
[3] = target: Serotonin 1 (5-HT1) receptor (Rattus norvegicus, UniProt P28564+P30940+P19327+P28565); experiment: Inhibitory activity against 5-hydroxytryptamine 1 receptor by 3H ligand binding experiments.; type: protein assay
Procedure, shortened: (§2)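 Competition binding on rat brain synaptic membranes at 10 mg wet tissue per assay, with compounds at 0.01–1000 μM. Radioligand and tissue: S1, [3H]serotonin, frontal cortex; S2, [3H]spiperone, frontal cortex; α1, [3H]WB-4101, whole brain; α2, [3H]clonidine, whole brain. Assays ended by rapid filtration and scintillation counting. IC50 was derived by probit analysis.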

[4] = target: T1, Adrenergic receptor alpha-1 (Rattus norvegicus, UniProt P15823+P23944+P43140); experiment: Inhibitory activity against Alpha-1 adrenergic receptor by 3H ligand binding experiments.; type: protein assay; procedure, shortened: as §2
T1 sequence (P15823 whole entry): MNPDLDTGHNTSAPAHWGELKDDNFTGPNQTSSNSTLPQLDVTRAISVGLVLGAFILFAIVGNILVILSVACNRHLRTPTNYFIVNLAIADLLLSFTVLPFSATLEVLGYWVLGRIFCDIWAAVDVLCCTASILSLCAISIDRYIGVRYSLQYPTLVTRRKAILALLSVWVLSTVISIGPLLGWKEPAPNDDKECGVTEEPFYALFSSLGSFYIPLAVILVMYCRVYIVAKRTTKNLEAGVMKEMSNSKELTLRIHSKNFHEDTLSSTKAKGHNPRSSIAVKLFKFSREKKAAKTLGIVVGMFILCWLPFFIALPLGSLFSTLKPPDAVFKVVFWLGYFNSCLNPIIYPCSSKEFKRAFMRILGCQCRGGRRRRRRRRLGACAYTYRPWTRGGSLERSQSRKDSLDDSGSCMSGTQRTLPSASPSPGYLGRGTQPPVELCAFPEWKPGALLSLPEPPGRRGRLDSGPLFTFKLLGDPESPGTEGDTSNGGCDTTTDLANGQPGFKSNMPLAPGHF
T1 sequence (P23944 whole entry): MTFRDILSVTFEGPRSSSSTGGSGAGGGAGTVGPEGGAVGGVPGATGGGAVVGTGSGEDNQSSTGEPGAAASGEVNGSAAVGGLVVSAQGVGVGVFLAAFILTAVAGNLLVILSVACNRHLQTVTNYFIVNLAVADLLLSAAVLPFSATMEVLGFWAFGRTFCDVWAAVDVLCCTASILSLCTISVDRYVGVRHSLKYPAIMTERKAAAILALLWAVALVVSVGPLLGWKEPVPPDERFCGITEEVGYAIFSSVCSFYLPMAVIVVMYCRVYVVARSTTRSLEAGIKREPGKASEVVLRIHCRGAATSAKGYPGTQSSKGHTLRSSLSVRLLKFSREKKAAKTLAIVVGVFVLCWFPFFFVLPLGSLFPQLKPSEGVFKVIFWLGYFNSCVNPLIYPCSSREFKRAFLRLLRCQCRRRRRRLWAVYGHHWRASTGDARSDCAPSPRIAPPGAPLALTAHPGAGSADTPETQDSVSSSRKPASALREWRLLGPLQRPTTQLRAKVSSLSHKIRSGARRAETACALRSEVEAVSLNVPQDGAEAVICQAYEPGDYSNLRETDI
T1 sequence (P43140 whole entry): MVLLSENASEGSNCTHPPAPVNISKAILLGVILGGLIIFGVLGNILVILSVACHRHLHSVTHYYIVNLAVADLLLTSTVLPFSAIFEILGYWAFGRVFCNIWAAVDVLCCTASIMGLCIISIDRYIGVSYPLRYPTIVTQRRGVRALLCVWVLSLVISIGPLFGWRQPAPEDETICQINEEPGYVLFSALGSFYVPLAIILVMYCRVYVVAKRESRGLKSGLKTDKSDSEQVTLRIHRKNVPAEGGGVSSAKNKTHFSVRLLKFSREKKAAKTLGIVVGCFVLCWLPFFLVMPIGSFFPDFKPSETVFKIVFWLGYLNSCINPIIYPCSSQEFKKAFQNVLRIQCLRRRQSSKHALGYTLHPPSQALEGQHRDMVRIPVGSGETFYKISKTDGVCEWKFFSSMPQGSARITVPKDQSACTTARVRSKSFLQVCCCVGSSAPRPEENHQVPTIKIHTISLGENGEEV

[5] = tested on: Canis familiaris; experiment: Compound was tested for anti-apomorphine effect in 2 dogs and the vomiting frequency expressed at a dose of 1.0 mg/kg perorally.; type: functional, Canis lupus familiaris; settings: route oral
Procedure, shortened: (§3)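 Dogs received oral test article, then were challenged with apomorphine, and vomiting frequency was counted; saline controls were run. ED50 with 95% confidence limits was derived by probit analysis. Significance versus control was tested by Student's t test.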

[6] = species: Canis familiaris; experiment: Effective dose required to inhibit 50% of apomorphine effect; type: functional; settings: Canis lupus familiaris; procedure, shortened: as §3
[7] = target: T2, Adrenergic receptor alpha-2 (Rattus norvegicus, UniProt P22086+P19328+P22909); experiment: Inhibitory activity against alpha-2 adrenergic receptor by 3H ligand binding experiments.; type: protein assay
T2 sequence (P22086 whole entry): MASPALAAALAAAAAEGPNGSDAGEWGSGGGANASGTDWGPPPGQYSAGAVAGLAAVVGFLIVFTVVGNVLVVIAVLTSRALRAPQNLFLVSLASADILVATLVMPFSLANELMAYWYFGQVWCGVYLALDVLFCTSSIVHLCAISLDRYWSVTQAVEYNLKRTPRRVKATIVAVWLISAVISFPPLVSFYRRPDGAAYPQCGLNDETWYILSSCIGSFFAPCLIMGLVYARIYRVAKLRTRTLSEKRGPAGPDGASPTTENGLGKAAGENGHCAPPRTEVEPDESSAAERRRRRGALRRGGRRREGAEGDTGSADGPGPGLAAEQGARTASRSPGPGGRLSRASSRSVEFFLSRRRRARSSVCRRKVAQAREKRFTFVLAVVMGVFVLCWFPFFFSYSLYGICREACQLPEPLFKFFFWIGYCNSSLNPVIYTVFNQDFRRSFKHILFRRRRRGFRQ
T2 sequence (P19328 whole entry): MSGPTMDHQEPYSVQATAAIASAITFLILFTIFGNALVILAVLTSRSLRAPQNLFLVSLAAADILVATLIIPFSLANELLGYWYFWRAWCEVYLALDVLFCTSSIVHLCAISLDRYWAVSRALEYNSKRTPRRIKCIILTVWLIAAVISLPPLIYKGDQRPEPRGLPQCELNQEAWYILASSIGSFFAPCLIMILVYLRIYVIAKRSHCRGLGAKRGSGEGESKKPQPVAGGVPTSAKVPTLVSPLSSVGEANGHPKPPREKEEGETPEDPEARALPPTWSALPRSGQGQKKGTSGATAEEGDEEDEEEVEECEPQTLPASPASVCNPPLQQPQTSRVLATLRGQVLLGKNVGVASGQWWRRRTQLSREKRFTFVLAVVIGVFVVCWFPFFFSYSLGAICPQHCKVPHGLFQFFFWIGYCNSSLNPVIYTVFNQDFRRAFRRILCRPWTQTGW
T2 sequence (P22909 whole entry): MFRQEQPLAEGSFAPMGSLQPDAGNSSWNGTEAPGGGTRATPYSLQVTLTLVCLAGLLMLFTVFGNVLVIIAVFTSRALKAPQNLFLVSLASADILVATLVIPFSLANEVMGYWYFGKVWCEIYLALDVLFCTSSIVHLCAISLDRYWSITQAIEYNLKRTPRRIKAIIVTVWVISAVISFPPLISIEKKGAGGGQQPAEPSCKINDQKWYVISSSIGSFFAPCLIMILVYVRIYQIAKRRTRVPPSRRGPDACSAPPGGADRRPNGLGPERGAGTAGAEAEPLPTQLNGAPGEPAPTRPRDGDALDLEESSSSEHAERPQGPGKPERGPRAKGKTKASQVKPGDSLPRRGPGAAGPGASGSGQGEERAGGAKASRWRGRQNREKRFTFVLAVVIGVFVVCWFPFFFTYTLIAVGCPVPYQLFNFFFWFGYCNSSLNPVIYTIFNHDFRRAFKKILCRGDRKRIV

[8] = tested on: Canis familiaris; experiment: Compound was tested for anti-apomorphine effect in 3 dogs and the vomiting frequency expressed at a dose of 0.2 mg/kg perorally.; type: functional, Canis lupus familiaris; settings: route oral; procedure, shortened: as §3
[9] = tested on: Canis familiaris; experiment: Compound was tested for anti-apomorphine effect in 3 dogs and the vomiting frequency expressed at a dose of 0.5 mg/kg perorally.; type: functional, Canis lupus familiaris; settings: route oral; procedure, shortened: as §3
[10] = tested on: Canis familiaris; experiment: Compound was tested for anti-apomorphine effect in 3 dogs and the vomiting frequency expressed at a dose of 1.0 mg/kg perorally.; type: functional, Canis lupus familiaris; settings: route oral; procedure, shortened: as §3
[11] = tested on: Canis familiaris; experiment: Compound was tested for anti-apomorphine effect in 3 dogs and the vomiting frequency expressed at a dose of 2.0 mg/kg perorally.; type: functional, Canis lupus familiaris; settings: route oral; procedure, shortened: as §3
[12] = species: Canis familiaris; experiment: Effective dose required to inhibit 50% of apomorphine effect(95% confidence limits); type: functional; settings: Canis lupus familiaris
Procedure, shortened: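 Dogs were given the test drug orally, with saline controls, and then challenged with apomorphine. Vomiting frequency was counted in groups of 2–8 dogs per dose. ED50 and its 95% confidence limits were obtained by probit analysis. Significance against controls used Student's t test.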

[13] = tested on: Mus musculus; experiment: Gastric emptying of phenol red semisolid meal in mouse at the dose of 0.5 mg/kg administered perorally.; type: functional; settings: route oral
Procedure, shortened: (§4)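 Mice received oral test article in 0.5% tragacanth, four or five animals per dose. Emptying of a phenol red semisolid meal was expressed as percent enhancement over the mean of 0.5% tragacanth controls. Significance was tested by Duncan's multiple range test.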

[14] = tested on: Mus musculus; experiment: Gastric emptying of phenol red semisolid meal in mouse at the dose of 1.0 mg/kg administered perorally.; type: functional; settings: route oral; procedure, shortened: as §4
[15] = tested on: Mus musculus; experiment: Toxicity tested in mouse and expressed as number of dead mouse / number of mouse used after a dose of 1.0 g/kg perorally; ++ moderate toxicity; type: organism-based; settings: in vivo, po, 1000 mg/kg; procedure, shortened: as §1
[16] = tested on: Rattus norvegicus; experiment: Gastric emptying of phenol red semisolid meal in rats at the dose of 0.2 mg/kg administered perorally.; type: functional; settings: route oral
[17] = tested on: Rattus norvegicus; experiment: Gastric emptying of phenol red semisolid meal in rats at the dose of 0.5 mg/kg administered perorally.; type: functional; settings: route oral
[18] = tested on: Rattus norvegicus; experiment: Gastric emptying of resin solid meal in rats at the dose of 2.0 mg/kg administered perorally.; type: functional; settings: route oral
[19] = target: Serotonin 2 (5-HT2) receptor (Rattus norvegicus, UniProt P30994+P08909+P14842); experiment: Inhibitory activity against 5-hydroxytryptamine 2 receptor by 3H ligand binding experiments.; type: protein assay
[20] = tested on: Canis familiaris; experiment: Compound was tested for anti-apomorphine effect in 8 dogs and the vomiting frequency expressed at a dose of 1.0 mg/kg perorally.; type: functional, Canis lupus familiaris; settings: route oral; procedure, shortened: as §3
[21] = tested on: Canis familiaris; experiment: Compound was tested for anti-apomorphine effect in 8 dogs and the vomiting frequency expressed at a dose of 10.0 mg/kg perorally.; type: functional, Canis lupus familiaris; settings: route oral; procedure, shortened: as §3
[22] = target: D(2) dopamine receptor (Rattus norvegicus, UniProt P61169); experiment: Inhibitory activity against dopamine receptor D2 by 3H ligand binding experiments.
Procedure, shortened: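 Competition binding used rat striatal synaptic membranes (10 mg wet tissue per assay) with [3H]spiperone. Test compounds spanned 0.01–1000 μM. Assays were started by adding tissue and stopped by rapid glass-fibre filtration with ice-cold buffer washes. Filters were solubilised and radioactivity counted.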

Sequence of D(2) dopamine receptor (P61169 whole entry): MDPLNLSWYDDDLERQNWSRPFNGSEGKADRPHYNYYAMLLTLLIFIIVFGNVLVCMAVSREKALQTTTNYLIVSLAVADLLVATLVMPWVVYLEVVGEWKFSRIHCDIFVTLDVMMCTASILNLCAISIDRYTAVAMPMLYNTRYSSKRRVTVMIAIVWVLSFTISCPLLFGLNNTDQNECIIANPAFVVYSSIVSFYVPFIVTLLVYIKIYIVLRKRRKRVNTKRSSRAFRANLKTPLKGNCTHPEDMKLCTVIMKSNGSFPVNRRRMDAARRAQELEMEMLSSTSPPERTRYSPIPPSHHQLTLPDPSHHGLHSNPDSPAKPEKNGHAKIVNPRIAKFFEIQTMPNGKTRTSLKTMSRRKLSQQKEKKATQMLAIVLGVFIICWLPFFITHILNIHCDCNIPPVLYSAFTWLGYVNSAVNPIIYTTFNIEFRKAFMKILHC

## CCOc1cc(N)c(Cl)cc1C(=O)NCC1CN(C(C)c2ccccc2)CCO1 (stereo not given)
[1]
  Acute toxicity: potent toxicity
[2]
  GE: 44%

## COc1cc(N)c(Cl)cc1C(=O)NC1CCN(CCCOc2ccc(F)cc2)CC1OC (stereo not given) [CISAPRIDE]
[3]
  IC50: 4.47 µM
[4]
  IC50: 0.11 µM
[5]
  Vomiting frequency: 6
[6]
  ED50: > 1 mg/kg
[2]
  GE: 47%

## COc1cc(N)c(Cl)cc1C(=O)NCC1CN(Cc2cccc(C#N)c2)CCO1 (stereo not given)
[1]
  Acute toxicity: potent toxicity
[2]
  GE: 42%

## CCN(CC)CCNC(=O)c1cc(Cl)c(N)cc1OC [METOCLOPRAMIDE]
[3]
  IC50: 7.8 µM
[4]
  IC50: 32.8 µM
[7]
  IC50: 7.7 µM
[8]
  Vomiting frequency: 7.7
[9]
  Vomiting frequency: 4
[10]
  Vomiting frequency: 1.3
[11]
  Vomiting frequency: 0.3
[12]
  ED50: 0.45 mg/kg
[2]
  GE: 21%

## CCOc1cc(N)c(Cl)cc1C(=O)NCC1CN(Cc2ccc(F)cc2)CCO1 (stereo not given) [MOSAPRIDE]
[13]
  GE: 44%
[14]
  GE: 37%
[15]
  Acute toxicity: Partially active
[16]
  GE: 44%
[17]
  GE: 46%
[2]
  GE: 61%
[18]
  GE: 79%

## CCOc1cc(N)c(Cl)cc1C(=O)NCC1CN(Cc2ccc(F)cc2)CCO1.O=C(O)CC(O)(CC(=O)O)C(=O)O (stereo not given) [MOSAPRIDE CITRATE]
[3]
  IC50: > 100 µM
[19]
  IC50: > 100 µM
[4]
  IC50: > 100 µM
[7]
  IC50: > 10 µM
[20]
  Vomiting frequency: 6.4
[21]
  Vomiting frequency: 6.3
[6]
  ED50: > 10 mg/kg
[22]
  IC50: > 100 µM

## COc1cc(N)c(Cl)cc1C(=O)NCC1CN(C(C)c2ccccc2)CCO1 (stereo not given)
[1]
  Acute toxicity: potent toxicity
[2]
  GE: 42%
